The target of experiment [1] is Sodium-dependent serotonin transporter (Rattus norvegicus) (UniProt P31652). In words: Displacement of [3H]-citalopram from SERT in rat cortical membranes at 10 uM after 60 mins. The format is cell membranes. The note with it: Membrane. The gist of the method: (§1)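 Frozen rat cortical membranes (washed pellets) in 50 mM Tris-HCl pH 7.4 with 120 mM NaCl and 5 mM KCl, incubated with [3H]citalopram with or without compound. Nonspecific binding defined with 10 µM (S)-citalopram. Bound radioactivity measured by filtration and scintillation counting. Mean ± S.E.M. of replicates; Student's t test vs vehicle.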
Background: Loss of bound radioactivity is the signal in a displacement assay; it reports binding, not function.

Experiment [2] has as its target Sodium-dependent dopamine transporter (Rattus norvegicus, UniProt P23977). In words: Displacement of [3H]-WIN35428 from DAT in rat striatal membranes after 90 mins. The format is cell membranes, Membrane. The gist of the method: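 Frozen rat striatal membranes in 50 mM Tris-HCl pH 7.4 with 120 mM NaCl and 5 mM KCl, incubated 90 min at 4 °C with 2 nM [3H]WIN 35,428. Nonspecific binding defined with 3 µM nomifensine. Stopped by rapid filtration on albumin-presoaked GF/B filters, then scintillation counting.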

The target in experiment [3] is Sodium-dependent serotonin transporter (Rattus norvegicus) (UniProt P31652). In words: Increase of SERT-mediated [3H]-5HT uptake in rat brain cortex synaptosomes at 10 to 30 uM after 7 mins by scintillation counting. The format is subcellular. The method in brief: (§2)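 Rat cortex P2 synaptosomes from 0.32 M sucrose homogenate, resuspended in HEPES-buffered saline pH 7.4 with glucose, ascorbate and pargyline. Aliquots equal to 3 mg tissue preincubated 7 min at 35 °C with compound. Uptake then ran 5 min after adding 100 nM [3H]5-HT, stopped by filtration, and counted by scintillation. Nonspecific uptake defined with 10 µM (S)-citalopram.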

The target is the same in experiment [4]. The experiment in a line: Increase of SERT-mediated [3H]-5HT uptake in rat brain cortex synaptosomes at 10 uM after 7 mins by scintillation counting. Type of experiment: subcellular. The method in brief:
as §2

For experiment [5] the target is unchanged. The experiment in a line: Increase of [3H]-citalopram binding to SERT in rat cortical membranes at 10 to 30 uM after 60 mins. Type of experiment: cell membranes. The note with it: Membrane. The gist of the method:
as §1

The target is the same in experiment [6]. The experiment in a line: Increase of SERT-mediated [3H]-5HT uptake in rat brain cortex synaptosomes after 7 mins by scintillation counting. Type of experiment: subcellular. The method in brief: as §2
For experiment [7] the target is unchanged. The experiment in a line: Increase of [3H]paroxetine binding to SERT in rat cortical membranes at 10 uM after 60 mins. The format is cell membranes. The note with it: Membrane. The gist of the method:
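Saturation binding in rat cortical membranes (Tris-HCl 50 mM pH 7.4, 120 mM NaCl, 5 mM KCl) at varied [3H]paroxetine concentrations, with or without 10 µM compound. Specific binding by scintillation counting. Mean ± SD of 4 replicates. One-site hyperbola fit gave Bmax and Kd.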

For experiment [8] the target is unchanged. The experiment in a line: Increase of [3H]-citalopram binding to SERT in rat cortical membranes at 10 uM after 60 mins. The settings on record: Membrane. The format is cell membranes. The gist of the method:
as §1

Experiment [9] has the same target. The experiment in a line: Increase of [3H]-citalopram binding to SERT in rat cortical membranes after 60 mins. The format is cell membranes. The settings on record: Membrane. The method in brief:
as §1

Experiment [10] has the same target. The experiment in a line: Increase of [3H]-citalopram binding to SERT in rat cortical membranes at 3 to 30 uM after 60 mins. Type of experiment: cell membranes. The note with it: Membrane. The method in brief:
as §1

For experiment [11] the target is unchanged. In words: Increase of SERT-mediated [3H]-5HT uptake in rat brain cortex synaptosomes at 3 to 100 uM after 7 mins by scintillation counting. The format is subcellular. The method in brief: as §2
Experiment [12] concerns the target Sodium-dependent serotonin transporter (Rattus norvegicus, UniProt P31652). In words: Displacement of [3H]-citalopram from SERT in rat cortical membranes after 60 mins. The format is cell membranes, Membrane. The method in brief:
as §1

Results on 23 compounds are retold here after ChEMBL document CHEMBL2157862, “A novel spirocyclic tropanyl-Δ²-isoxazoline derivative enhances citalopram and paroxetine binding to serotonin transporters as well as serotonin uptake” (Bioorg Med Chem, 2012).

Calls of active or inactive are those of the source. The rule behind the calls is not given here.

Sodium-dependent serotonin transporter (Rattus norvegicus), sequence (P31652 whole entry): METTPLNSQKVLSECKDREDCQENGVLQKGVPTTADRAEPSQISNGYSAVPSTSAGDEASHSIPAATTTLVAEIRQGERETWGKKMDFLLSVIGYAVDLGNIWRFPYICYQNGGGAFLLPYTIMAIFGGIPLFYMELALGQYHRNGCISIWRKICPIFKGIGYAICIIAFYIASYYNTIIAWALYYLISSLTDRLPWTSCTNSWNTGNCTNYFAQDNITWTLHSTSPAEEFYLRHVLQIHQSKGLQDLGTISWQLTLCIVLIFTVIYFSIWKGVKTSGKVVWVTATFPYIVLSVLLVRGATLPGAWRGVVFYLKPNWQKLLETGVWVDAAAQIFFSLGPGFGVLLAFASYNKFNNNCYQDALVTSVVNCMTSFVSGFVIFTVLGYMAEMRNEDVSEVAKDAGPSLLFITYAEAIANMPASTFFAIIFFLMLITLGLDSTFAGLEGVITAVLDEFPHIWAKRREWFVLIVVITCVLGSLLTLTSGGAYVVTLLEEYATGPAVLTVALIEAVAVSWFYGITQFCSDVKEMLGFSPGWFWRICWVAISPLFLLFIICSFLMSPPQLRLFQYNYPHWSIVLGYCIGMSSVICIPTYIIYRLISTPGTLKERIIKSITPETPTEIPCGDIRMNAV
Sodium-dependent dopamine transporter, sequence (P23977 whole entry): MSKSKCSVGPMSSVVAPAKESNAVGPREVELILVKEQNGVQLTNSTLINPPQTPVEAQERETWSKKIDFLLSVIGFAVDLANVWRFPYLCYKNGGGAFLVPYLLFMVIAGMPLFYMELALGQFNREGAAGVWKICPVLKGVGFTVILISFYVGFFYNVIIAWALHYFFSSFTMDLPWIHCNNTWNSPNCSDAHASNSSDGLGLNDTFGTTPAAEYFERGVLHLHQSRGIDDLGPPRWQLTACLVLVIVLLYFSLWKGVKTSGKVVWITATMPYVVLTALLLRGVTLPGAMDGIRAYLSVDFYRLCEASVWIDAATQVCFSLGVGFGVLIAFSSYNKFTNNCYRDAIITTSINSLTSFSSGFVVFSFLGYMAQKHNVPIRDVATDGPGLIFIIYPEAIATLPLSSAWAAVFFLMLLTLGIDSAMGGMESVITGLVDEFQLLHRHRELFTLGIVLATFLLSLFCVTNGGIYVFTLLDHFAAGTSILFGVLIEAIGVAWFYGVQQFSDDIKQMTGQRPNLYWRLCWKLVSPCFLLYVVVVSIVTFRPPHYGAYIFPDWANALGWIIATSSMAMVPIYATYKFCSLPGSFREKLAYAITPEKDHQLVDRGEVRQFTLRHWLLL
Sodium-dependent serotonin transporter, sequence (P31652 whole entry): as the sequence (P31652 whole entry) above

As for `CCOC1=NO[C@]2(C1)C[C@H]1CC[C@@H](C2)[N+]1(C)C`, the inhibition entry in experiment [1] was “inactive”. Further, in [2], the IC50 (in general, the concentration that inhibits the measured activity by half) was found to be 5 µM. As for `C[N+]1(C)[C@@H]2CC[C@H]1C[C@@]1(CC(OCc3ccccc3)=NO1)C2`, the inhibition entry in [1] is “inactive”. For the compound `C[N+]1(C)[C@@H]2CC[C@H]1C[C@@]1(CC(CO)=NO1)C2`, the inhibition entry in experiment [1] is “inactive”.

For `C#CCOC1=NO[C@]2(C1)C[C@H]1CC[C@@H](C2)N1C`, in experiment [1], the inhibition entry is “inactive”. Take `CCOC(=O)C1=NO[C@]2(C1)C[C@H]1CC[C@@H](C2)N1C`: in experiment [1], the inhibition entry was “inactive”. Take `COC1=NO[C@]2(C1)C[C@H]1CC[C@@H](C2)[N+]1(C)C`: the inhibition entry in [1] is “inactive”.

With `C[N+]1(C)[C@@H]2CC[C@H]1C[C@@]1(CC(Br)=NO1)C2`, the inhibition result in [1] is “inactive”. As to `BrC1=NO[C@]2(C1)C[C@H]1CC[C@@H](C2)N1`, the inhibition entry in [1] was “inactive”.

Regarding `c1ccc(COC2=NO[C@]3(C2)C[C@H]2CC[C@@H](C3)N2)cc1`, in [1], the inhibition result was “inactive”. The same compound gave an IC50 in experiment [2] of 5 µM.

Regarding `CCOC1=NO[C@]2(C1)C[C@H]1CC[C@@H](C2)N1`, in experiment [1], the inhibition result was “inactive”. The same compound displayed an IC50 in experiment [2] of 5 µM.

`CN1[C@@H]2CC[C@H]1C[C@@]1(CC(CO)=NO1)C2`: in experiment [1], the inhibition entry is “inactive”. With `C#CCOC1=NO[C@]2(C1)C[C@H]1CC[C@@H](C2)N1`, the inhibition result in experiment [1] was “inactive”. On the same count and under the same terms, with `C#CCOC1=NO[C@]2(C1)C[C@H]1CC[C@@H](C2)[N+]1(C)C` the entry was “inactive”; with `CN1[C@@H]2CC[C@H]1C[C@@]1(CC(OCc3ccccc3)=NO1)C2`, “inactive”.

As for `COC1=NO[C@]2(C1)C[C@H]1CC[C@@H](C2)N1C`, the inhibition entry in experiment [1] is “inactive”. In addition, the result in experiment [3], in experiment [5] and in [7] was Active. Besides, the Activity in experiment [4] was 30%; in experiment [6], “Dose-dependent effect”; in experiment [8], 25%; in experiment [9] it was “Dose-dependent effect”.

On to `CCOC1=NO[C@]2(C1)C[C@H]1CC[C@@H](C2)N1C`, for which the inhibition result in experiment [1] is “inactive”. Besides, the outcome in experiment [10] and in experiment [11] was Active. The same compound showed an IC50 in [2] of 5 µM. Besides, the Activity in [8] amounted to 11%. For `CCOC(=O)C1=NO[C@]2(C1)C[C@H]1CC[C@@H](C2)[N+]1(C)C`, in [1], the inhibition entry was “inactive”.

In the case of `O=C1C[C@]2(C[C@H]3CC[C@@H](C2)N3)ON1`, in [1], the inhibition result was “inactive”. This compound gave an IC50 in experiment [2] of 5 µM. On to `CN1O[C@]2(CC1=O)C[C@H]1CC[C@@H](C2)N1`, for which, in experiment [12], the 50% inhibitory concentration (IC50) was 5 µM. Turning to `COC1=NO[C@]2(C1)C[C@H]1CC[C@@H](C2)N1`, the inhibition result in experiment [1] is “inactive”.

For `CN1[C@@H]2CC[C@H]1C[C@@]1(CC(=O)NO1)C2`, the inhibition result in [1] was “inactive”. With `CN1O[C@]2(CC1=O)C[C@H]1CC[C@@H](C2)N1C`, in experiment [1], the inhibition result is “inactive”. Further, the result in experiment [9] was inactive. In the case of `CN1[C@@H]2CC[C@H]1C[C@@]1(CC(Br)=NO1)C2`, in [1], the inhibition entry was “inactive”.
